# NOD2 RIPK2 PPI: NOD2-RIPK2 binding disruptors in cells, primary screen, fluorescence, CHO cells, BLA complementation; Receptor-interacting serine/threonine-protein kinase 2 (Homo sapiens), O43353; CCF4 ratio; inhibition, % at 4.98 µM; hit rate 0.38% among 360,000; AID 624267, 2012; in the data active = inhibition above about 21%;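 also: 0% = vehicle only and 100% = reference blocker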
# TLR9-MyD88 block: inhibitors of TLR9-MyD88 association in cells, primary screen, cell-based, CHO, BLA complementation, fluorescence. hit rate 0.21% among 340,000. CCF4 FRET ratio. AID 504734, 2011. Toll-like receptor 9 (Homo sapiens) + Myeloid differentiation primary response protein …. inhibition, % at 4.98 µM;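 active = inhibition above the mean over all tested compounds plus 3 SD, cut at about 21% in these data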;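 also: 0% = DMSO only wells and 100% = clavulanate BLA inhibitor control wells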
# MIN6 prolif: inducers of MIN6 beta-cell proliferation, primary screen, ATP luminescence, uHTS. hit rate 0.29% among 330,000. MIN6 cells proliferation, ATPlite luminescence, 48 h; cells starved in 0.2% serum; 100% = growth in 10% serum. proliferation, % at 10 µM. AID 2380, 2010;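 active = compounds whose signal lies at least 3.5 SD above the mean of all wells on their plate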;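 also: 0% = DMSO-treated cells in low-serum medium and 100% = 10% serum control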
# MC4R barr agon: MC4R agonists recruiting beta-arrestin, primary screen, cell-based, luminescence, agonist arm of biased-ligand search. AID 540308, 2011. Melanocortin receptor 4 (Homo sapiens), P32245. hit rate 0.98% among 360,000. activation, % at 8.9 µM. U2OS MC4R beta-arrestin complementation; percent of melanotan II response, DMSO zero;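 active = activation above a per-plate cutoff, the mean activation of sample wells on that plate plus 3 SD, cut at about 8% in these data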
# TLR4-MyD88 BLA: inhibitors of TLR4-MyD88 association in cells, primary screen, cell-based, HeLa CL3-4, BLA complementation, FRET ratio. hit rate 0.18% among 200,000. HeLa CL3-4 TLR4/MyD88 BLA complementation. AID 861, 2007. inhibition, % at 8.4 µM. Toll-like receptor 4 (Homo sapiens) + Myeloid differentiation primary response protein …; in the data active = inhibition above about 25%;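 also: 0% = vehicle and 100% = reference inhibitor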
# MC4R antag cAMP: MC4R antagonists of cAMP signaling, primary screen, cell-based, TR-FRET, antagonist arm of biased-ligand search; hit rate 0.48% among 360,000; inhibition, % at 6.5 µM; MC4R-expressing cells, MTII-stimulated cAMP, LANCE TR-FRET; AID 540295, 2011;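 active = inhibition above its plate's cutoff, the mean of tested wells on that plate plus 3 SD, cut at about 29% in these data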;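 also: 0% = Melanotan II alone and 100% = Melanotan II plus saturating MCL0020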
#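 Test system: U2OS cells stably expressing human melanocortin 4 receptor (MC4R); also added: Melanotan II challenge; compound: 6.5 µM single dose; timing: 30-min compound preincubation, 1-h Melanotan II challenge, 1-h detection, room temperature; signal: Eu-cAMP/anti-cAMP TR-FRET, emission 671 nm; repeats: one well per compound, no replicates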
# MC4R barr ag: MC4R beta-arrestin agonists, retest, confirmation, cell-based, luminescence, U2OS | shares compounds with MC4R barr agon | U2OS MC4R beta-arrestin recruitment; scaled DMSO 0%, Melanotan II 100% | activation, % at 8.9 µM | hit rate 31% among 2,400;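 active = mean activation across replicates above the hit cutoff set in the earlier primary screen, cut at about 8% in these data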
# MOR-DOR barr ag: agonists of MOR-DOR heterodimerization, counter-screen for MC4R biased agonist project, cell-based, luminescence; shares compounds with MC4R barr agon; U2OS PathHunter beta-arrestin, beta-gal luminescence; percent of deltorphin B response, DMSO zero; activation, % at 9.2 µM; hit rate 5.8% among 2,400; AID 602194, 2012;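 active = mean activation across replicates exceeds the hit threshold derived in the earlier primary screen, cut at about 18% in these data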;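 also: 100% = deltorphin B at 0.9 µM final and 0% = DMSO alone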
# Numbers without * were called inactive; · = no result shown. The list is not random: actives were taken first. Their share in the collection is about 2.1%.
SMILES,NOD2 RIPK2 PPI,TLR9-MyD88 block,MIN6 prolif,MC4R barr agon,TLR4-MyD88 BLA,MC4R antag cAMP,MC4R barr ag,MOR-DOR barr ag
COc1ccc(C(=O)/C=C/C(=O)N(Cc2ccccc2)C(C(=O)NC2CCCCC2)c2ccncc2)c(O)c1 (configuration not stated),8,-1,-1,0,-6,21,·,·
COc1cccc(-c2noc(-c3ccc4c(c3)OCO4)n2)c1,-12,11,-4,11*,4,5,0,3
COc1cccc(-c2nc(NCc3cccnc3)c3ccccc3n2)c1O,2,-15,2,16*,·,1,6,8
NC(Cc1ccc(C(F)(F)F)cc1)c1csc(Nc2cc(NCc3ccco3)ncn2)n1 (configuration not stated),6,·,·,12*,·,8,43*,26*
COc1ccc(C(=O)Nc2ccc(OC)c([N+](=O)[O-])c2)cc1Br,16,6,0,-1,-8,-6,·,·
CCN(CCNCC(O)COc1ccccc1C(C)C)c1cccc(C)c1 (configuration not stated),8,5,-6,16*,·,8,12*,12
N=c1n(CC(=O)c2ccc(Br)s2)c2ccccc2n1Cc1ccccc1,2,2,-6,14*,·,-2,13*,18*
CCCC(=O)Nc1nn(C)c2nc3c(C)cccc3cc12,-4,4,-1,-3,17,-1,·,·
CC(C)Cc1ccc(C(C)/C=C2/CCC(CN3CCCCC3)C2=O)cc1 (configuration not stated),5,-1,·,2,·,17,·,·
O=S(=O)(c1ccc(NC(=S)N2CCCCC2CO)cc1)N1CCOCC1 (configuration not stated),-1,11,·,0,·,14,·,·
Cc1ccc(Cn2cccc2/C=N/NC(=S)Nc2ccc(C)cc2)cc1,5,3,0,21*,1,9,8.8*,6
COc1ccc(/C=C(/NC(=O)c2ccccc2Cl)C(=O)O)cc1,-10,-2,3,-2,-8,4,·,·
CSCCC(c1nc2ccccc2[nH]1)n1c(/C=C/c2ccc(F)c(F)c2)nc2ccccc21 (configuration not stated),-14,·,·,·,·,·,·,·
COc1ccccc1CCNC(=O)c1cc(-c2ccncc2)nc2ccc(Br)cc12,-1,-2,·,18*,5,7,10*,4
CC(=O)Nc1ccc(-c2nnc(SCC(=O)Nc3ccc4c(c3)oc3ccccc34)n2C)cc1,-8,6,-5,1,1,0,·,·
C=CCn1c(CCCOc2ccc(Cl)cc2Cl)nnc1SCC(=O)Nc1nccs1,1,-2,-3,9.7*,-3,-6,1,6
COc1ccc(CNC(=O)COC(=O)c2cc3ccccc3cc2O)cc1OC,2,-1,-1,14*,·,9,3,4
Cc1cc(C)n(CC(O)Cn2c3ccc(Cl)cc3c3cc(Cl)ccc32)c(=O)n1 (configuration not stated),-7,5,-4,2,-6,5,·,·
COc1ccc(-c2nc(-c3ccc(NC(=O)c4ccc(Br)o4)cc3)no2)cc1OC,-12,1,-3,45*,4,0,22*,46*
Cc1ccc(C)c(N2CCN(C(=O)COc3cc(=O)n(C)c4ccccc34)CC2)c1,3,-13,-2,0,6,-13,·,·
Cc1ccc(C(=O)N/N=C\c2ccc(-c3ccc(Cl)c(Cl)c3)o2)cn1,9,-7,-4,11*,·,-7,8.4*,6
COc1ccc(C(=O)Nc2ccc(Nc3ccccc3)cc2)cc1[N+](=O)[O-],-6,-5,-4,1,·,-10,·,·
COc1ccc(NC(=O)Nc2nc(C(N)Cc3ccc(C(F)(F)F)cc3)cs2)cc1 (configuration not stated),-1,·,·,33*,·,4,28*,18
CCOC(=O)C1=C(COC(=O)[C@@H](NC(=O)c2cccc(C)c2)C(C)C)NC(=O)NC1C (some centres not stated),-7,-6,-2,-1,·,3,·,·
N#C/C(=C\c1cn(Cc2cccc(F)c2)c2ccccc12)C(=O)NCc1ccco1,-10,7,-4,31*,6,-1,6,2
SMILES,NOD2 RIPK2 PPI,TLR9-MyD88 block,MIN6 prolif,MC4R barr agon,TLR4-MyD88 BLA,MC4R antag cAMP,MC4R barr ag,MOR-DOR barr ag
Cc1ccc(C(C)C)c(OCC(=O)NNCC(=O)Nc2cccc(F)c2)c1,-2,-10,-5,14*,·,-1,10*,6
COc1cccc(OC)c1C(=O)Nc1nc(COc2ccccc2)cs1,-6,-2,-1,12*,4,-1,0,3
CC(C)=CCC/C(C)=C/C=N/NC(=O)c1cccc([N+](=O)[O-])c1,1,-3,-4,0,3,6,·,·
COc1c(C(=O)Nc2ccc3[nH]c(=O)[nH]c3c2)cc2ccccc2c1Br,17,4,-3,12*,2,7,5,17
COc1ccc(C2C(C(C)=O)=C(O)C(=O)N2c2ccccn2)cc1 (configuration not stated),4,-1,3,1,·,5,·,·
Cc1ccc(C)c(N(CC(=O)NC2CCCC2)C(=O)c2csnn2)c1,2,2,-1,-2,·,12,·,·
Cc1ccc(NC(=O)CCC(=O)OCC(=O)c2ccc(Oc3ccc([N+](=O)[O-])cc3)cc2)cc1,6,-2,-3,26*,-1,-3,-1,6
COc1cc(/C=C/C(=O)OCC(=O)Nc2ccccc2Cl)cc(OC)c1OC,2,6,1,15*,10,1,4,10
COc1cc(NC(=O)c2cccc3c2C(=O)N(C2CCCCC2)C3)cc(OC)c1OC,-17,-5,-3,1,·,1,·,·
COc1ccc2c(C)nc(Nc3nc(-c4ccccc4)cc(=O)[nH]3)nc2c1,5,-12,-3,26*,·,-17,8.4*,3
CNC(=O)CSc1nc2[nH]ncc2c(=O)[nH]1,-2,6,-2,-3,4,9,·,·
O=C(NC(Cc1ccccc1)C(=O)O)/C(=C\c1ccc(Cl)cc1)NC(=O)c1ccco1 (configuration not stated),-3,0,1,-3,·,18,·,·
O=C(NCc1ccc(Cl)cc1Cl)Nc1nc([C@@H]2O[C@H](CO)[C@@H](O)[C@H](O)[C@H]2O)cs1,-3,·,·,-1,·,13,·,·
O=C(CNC(=O)c1ccc(-c2ccccc2)cc1)Nc1cccc(CO)c1,5,3,0,0,·,7,·,·

# Screens (PubChem BioAssay)
